One may read the inhibition as the drop in the measured response relative to a control, in per cent. By IC50 is commonly meant the concentration at which inhibition is half-maximal. A low value points to greater potency.

The record followed here is ChEMBL document CHEMBL4138186, “Synthesis and bio-evaluation of indole-chalcone based benzopyrans as promising antiligase and antiproliferative agents” (Eur J Med Chem, 2018).

Test [1] has as its system MDA-MB-231. In words: Antiproliferative activity against human MDA-MB-231 cells at 10 uM after 48 hrs by MTT assay. In kind it is functional, cell-based. In outline:
(§1)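 Cells seeded and allowed to adhere overnight, then given compound from 10 mM DMSO stock; DMSO alone as vehicle control. Grown 48 h, MTT (5 mg/ml) added for 3 h, formazan dissolved in DMSO, absorbance read at 590 nm. % inhibition = (A control − A treated)/A control × 100; three independent biological replicates. Single-point screen at 10 μM; IC50 from three independent experiments.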

Test [2] addresses DNA ligase 1 (Homo sapiens) (UniProt P18858). Description: Competitive inhibition of human Lig1 using non-ligatable double stranded nicked DNA as substrate after 2 hrs in presence of ATP by EMSA. The essentials:
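Purified hLigI (10 pmol) with compound (31.25–500 μM) and 2 pmol 5'-FAM-labelled non-ligatable nicked duplex (dideoxy 3' end). Buffer: 50 mM Tris-Cl pH 7.5, 10 mM MgCl2, 0.25 mg/ml BSA, 100 mM NaCl, plus ATP. Incubated 2 h on ice, then 6.5% native PAGE. Three independent experiments.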
In general terms: In EMSA bound probe runs differently from free probe, usually more slowly.

For test [3] the target is unchanged. In words: Inhibition of human Lig1 at 10 uM using double strand nicked DNA as substrate after 30 mins in presence of ATP by acrylamide-based fluorescence-assay. The essentials:
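Cy3-labelled nicked duplex (52-mer annealed to 25- and 27-mers; 1 pmol) with purified hLigI (0.2 pmol) in 50 mM Tris-Cl pH 7.5, 10 mM MgCl2, 0.25 mg/mL BSA, 100 mM NaCl, 500 µM ATP. Compound at 10 μM; 30 min at 37 °C. Stopped with formamide/EDTA; ligated and unligated strands separated on 7 M urea/12% denaturing gel. Triplicate.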

Test [4] has as its target LIG4/XRCC4 (Homo sapiens) (UniProt P49917+Q13426). In words: Inhibition of human DNA Lig4/[…] at 10 uM using double strand nicked DNA as substrate after 30 mins in presence of ATP by acrylamide-based fluorescence-assay. The format is protein-complex assay.
In test [5] the test system is HepG2. Description: Antiproliferative activity against human HepG2 cells after 48 hrs by MTT assay. The following applies: HepG2, 48 h. The format is functional, cell-based. The essentials: as §1
Test [6] relates to HeLa. In words: Antiproliferative activity against human HeLa cells at 10 uM after 48 hrs by MTT assay. The format is functional, cell-based. In outline:
as §1
(In general: Tetrazolium dyes change colour on reduction, which living cells bring about.)

For test [7], the system named is 4T1 (Mus musculus). In words: Antiproliferative activity against mouse 4T1 cells at 10 uM after 48 hrs by MTT assay.
Test [8] deals with DLD-1. In words: Induction of apoptosis in human DLD1 cells assessed as early apoptotic cells at 10 uM after 48 hrs by Annexin V-FITC/propidium iodide staining-based flow cytometric method relative to control. The format is functional. The essentials: (§2)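 DLD-1 cells exposed to 2.5, 5 and 10 μM for 48 h, harvested, washed in cold PBS and stained with Annexin V-FITC and PI in binding buffer at room temperature in the dark. Analysed by flow cytometry; early and late apoptotic fractions averaged from three independent experiments.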

The test system of test [9] is DLD-1. Description: Induction of apoptosis in human DLD1 cells assessed as late apoptotic cells at 5 uM after 48 hrs by Annexin V-FITC/propidium iodide staining-based flow cytometric method relative to control. The format is functional. In outline:
as §2

Test [10] concerns the target T1, DNA ligase 3 (Homo sapiens) (UniProt P49916).
T1 sequence (whole entry): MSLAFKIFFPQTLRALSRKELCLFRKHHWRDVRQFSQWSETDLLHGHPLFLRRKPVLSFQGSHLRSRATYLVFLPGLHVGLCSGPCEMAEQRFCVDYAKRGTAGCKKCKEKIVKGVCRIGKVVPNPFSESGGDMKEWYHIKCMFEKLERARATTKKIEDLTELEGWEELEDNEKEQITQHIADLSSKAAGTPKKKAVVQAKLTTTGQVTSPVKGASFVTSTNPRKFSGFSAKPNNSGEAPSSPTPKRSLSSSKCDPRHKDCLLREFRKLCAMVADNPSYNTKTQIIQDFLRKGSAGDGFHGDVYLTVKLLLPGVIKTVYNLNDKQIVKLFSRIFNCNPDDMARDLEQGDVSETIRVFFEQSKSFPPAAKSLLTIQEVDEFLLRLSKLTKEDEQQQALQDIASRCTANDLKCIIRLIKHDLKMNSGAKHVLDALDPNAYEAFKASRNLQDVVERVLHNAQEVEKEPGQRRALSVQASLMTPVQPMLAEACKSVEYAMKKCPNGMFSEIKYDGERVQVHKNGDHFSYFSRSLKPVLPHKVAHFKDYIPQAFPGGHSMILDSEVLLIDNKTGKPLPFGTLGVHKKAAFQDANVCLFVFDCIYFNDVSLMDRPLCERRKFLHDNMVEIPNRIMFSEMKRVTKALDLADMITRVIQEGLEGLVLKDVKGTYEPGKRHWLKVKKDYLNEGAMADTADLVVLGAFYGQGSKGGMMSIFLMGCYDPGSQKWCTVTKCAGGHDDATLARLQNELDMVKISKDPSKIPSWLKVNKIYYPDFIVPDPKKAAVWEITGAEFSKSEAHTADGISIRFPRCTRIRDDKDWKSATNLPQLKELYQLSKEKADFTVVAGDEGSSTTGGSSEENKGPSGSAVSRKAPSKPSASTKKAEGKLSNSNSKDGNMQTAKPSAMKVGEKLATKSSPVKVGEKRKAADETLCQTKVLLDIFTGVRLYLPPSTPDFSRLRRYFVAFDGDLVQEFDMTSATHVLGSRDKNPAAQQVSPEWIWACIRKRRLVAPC
In words: Inhibition of human Lig3beta at 10 uM using double strand nicked DNA as substrate at 3.125 to 50 uM after 30 mins in presence of ATP by acrylamide-based fluorescence-assay.

For test [11], the target named is T2, DNA ligase (Enterobacteria phage T4) (UniProt P00970).
T2 sequence (whole entry): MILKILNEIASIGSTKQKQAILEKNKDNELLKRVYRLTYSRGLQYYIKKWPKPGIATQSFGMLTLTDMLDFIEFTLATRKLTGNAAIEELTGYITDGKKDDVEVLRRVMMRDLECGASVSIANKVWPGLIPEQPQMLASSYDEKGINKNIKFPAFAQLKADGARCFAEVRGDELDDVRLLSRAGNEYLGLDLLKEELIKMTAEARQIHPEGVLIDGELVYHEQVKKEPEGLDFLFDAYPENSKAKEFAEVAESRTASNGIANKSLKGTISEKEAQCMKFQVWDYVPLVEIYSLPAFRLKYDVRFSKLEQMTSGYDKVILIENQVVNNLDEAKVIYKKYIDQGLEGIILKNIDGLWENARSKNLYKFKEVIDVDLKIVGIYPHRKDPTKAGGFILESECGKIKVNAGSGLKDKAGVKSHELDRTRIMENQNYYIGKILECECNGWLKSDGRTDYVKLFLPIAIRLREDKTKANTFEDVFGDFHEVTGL
In words: Inhibition of T4 DNA ligase at 10 uM using double strand nicked DNA as substrate at 3.125 to 50 uM after 30 mins in presence of ATP by acrylamide-based fluorescence-assay. The note with it: Tequatrovirus T4.

Test [12] relates to DLD-1. In words: Antiproliferative activity against human DLD1 cells at 10 uM after 48 hrs by MTT assay. In kind it is functional, cell-based. The essentials:
as §1

In test [13] the test system is HeLa. In words: Antiproliferative activity against human HeLa cells after 48 hrs by MTT assay. The format is functional, cell-based. The essentials:
as §1

The source made the active and inactive calls. The rule behind the calls is not given here.

DNA ligase 1 (Homo sapiens), sequence (P18858 whole entry): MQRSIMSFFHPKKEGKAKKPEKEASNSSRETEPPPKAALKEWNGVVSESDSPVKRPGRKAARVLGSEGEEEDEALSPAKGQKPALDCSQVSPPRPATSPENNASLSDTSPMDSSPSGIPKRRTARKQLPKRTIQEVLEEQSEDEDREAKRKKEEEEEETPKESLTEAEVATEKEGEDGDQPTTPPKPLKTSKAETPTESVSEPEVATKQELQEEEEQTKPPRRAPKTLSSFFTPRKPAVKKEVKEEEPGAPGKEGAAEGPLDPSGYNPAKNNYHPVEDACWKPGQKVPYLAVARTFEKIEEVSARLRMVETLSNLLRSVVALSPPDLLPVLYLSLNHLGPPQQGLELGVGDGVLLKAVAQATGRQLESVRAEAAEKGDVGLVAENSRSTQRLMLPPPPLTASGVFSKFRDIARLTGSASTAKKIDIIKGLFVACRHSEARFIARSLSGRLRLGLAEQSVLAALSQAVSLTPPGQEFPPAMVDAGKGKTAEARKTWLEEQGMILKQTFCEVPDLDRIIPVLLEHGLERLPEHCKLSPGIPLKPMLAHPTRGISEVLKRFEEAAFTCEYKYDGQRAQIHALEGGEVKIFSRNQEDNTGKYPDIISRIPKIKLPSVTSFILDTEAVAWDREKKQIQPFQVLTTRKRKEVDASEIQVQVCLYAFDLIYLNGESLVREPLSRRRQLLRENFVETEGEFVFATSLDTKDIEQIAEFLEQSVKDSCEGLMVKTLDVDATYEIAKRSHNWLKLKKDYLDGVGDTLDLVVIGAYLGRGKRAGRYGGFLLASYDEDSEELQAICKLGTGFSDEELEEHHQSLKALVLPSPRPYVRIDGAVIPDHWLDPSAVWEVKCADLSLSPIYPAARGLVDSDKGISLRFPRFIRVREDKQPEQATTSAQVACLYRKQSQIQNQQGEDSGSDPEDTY

Consider `Cc1[nH]c2ccccc2c1C1C(C#N)=C(N)Oc2c1cc(/C=C/C(=O)c1cccs1)cc2C(C)(C)C` (stereo not drawn), for which the result in [1], in test [6], in test [7] and in [12] was Active. Further, the inhibition entry is “Dose-dependent effect” in test [2], 69.4% in test [3] and “Dose-dependent effect” in [4]. The half-maximal inhibitory concentration (IC50) in [5] is 6.46 µM; in test [13], 6.4 µM. Besides, the results for the Activity in test [8] and in test [9] were 26.53% and 14.85%, respectively. The inhibition result in test [10] and in test [11] was “inactive” each time.
